# Activity calls are given as the source filed them.
# How the values were obtained:
# [1] = biological target: Epidermal growth factor receptor (Homo sapiens) (UniProt P00533); test: Inhibition of human EGFR assessed as enzyme activity at 10 uM
# [2] = biological target: Glycogen synthase kinase-3 beta (Homo sapiens) (UniProt P49841); test: Inhibition of human GSK3beta assessed as enzyme activity at 10 uM
# [3] = biological target: Insulin-like growth factor 1 receptor (Homo sapiens) (UniProt P08069); test: Inhibition of human IGF-1R assessed as enzyme activity at 10 uM
# Homo sapiens = species on record: Homo sapiens; test: Selectivity ratio of IC50 for human CDK2/cyclin A to IC50 for human CDK4/cyclin D1
# [4] = Growth inhibition of p53+, pRb+ human NCI-H460 cells after 48 hrs by MTT assay; type: functional, cell-based; conditions: NCI-H460, 48 h
# How it was run: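 MTT cell proliferation assay. IC50 (µM) was defined as the concentration giving 50% inhibition of cell growth.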
# A549 [5] = test: Cell cycle arrest in human A549 cells assessed as accumulation of cells at G0/G1 phase at IC50 concentration after 24 hrs by flow cytometry (reference value: 49%); type: functional
# A549 [6] = test: Cell cycle arrest in human A549 cells assessed as accumulation of cells at S phase at IC50 concentration after 24 hrs by flow cytometry (reference value: 29%); type: functional
# NCI-H1299 [7] = test: Cell cycle arrest in human NCI-H1299 cells assessed as accumulation of cells at G0/G1 phase at IC50 concentration after 24 hrs by flow cytometry (reference value: 56%); type: functional
# NCI-H1299 [8] = test: Cell cycle arrest in human NCI-H1299 cells assessed as accumulation of cells at S phase at IC50 concentration after 24 hrs by flow cytometry (reference value: 21%); type: functional
# NCI-H1299 [9] = test: Cell cycle arrest in human NCI-H1299 cells assessed as accumulation of cells at G2/M phase at IC50 concentration after 24 hrs by flow cytometry (reference value: 18%); type: functional
# NCI-H358 [10] = test: Cell cycle arrest in human NCI-H358 cells assessed as accumulation of cells at S phase at IC50 concentration after 18 hrs by flow cytometry in presence of […] uM hydroxyurea for 18 hrs (reference value: 12%); type: functional
# [11] = Cell cycle arrest in mouse BNL-CL2 cells assessed as accumulation of cells at S phase at IC50 concentration after 48 hrs by flow cytometry (reference value: 15%); type: functional
# How it was run: (§1)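 Normal (BNL CL2) and SV40 large T-antigen transformed (BNL SV A.8) mouse embryonic hepatic cells were treated at IC50 or IC70 concentration for 48 h. Analysis was by FACS, with apoptosis taken as % cells in the sub-G1 peak. Untreated cells served as control.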
# [12] = Cell cycle arrest in mouse BNL-SVA.8 cells assessed as accumulation of cells at G2/M phase at IC50 concentration after 48 hrs by flow cytometry (reference value: 13%); type: functional; how it was run: as §1
# [13] = Cell cycle arrest in mouse BNL-SVA.8 cells assessed as accumulation of cells at subG1 phase at IC50 concentration after 48 hrs by flow cytometry (reference value: 0%); type: functional; how it was run: as §1
# MiaPaCa [14] = test: Induction in cyclin B1 level in p53His273 mutant, pRb+ human MiaPaCa cells at IC50 concentration after 48 hrs by Western blot analysis; type: functional
# MiaPaCa [15] = test: Effect on phosphorylation of Cdk1 at Tyr15 in p53His273 mutant, pRb+ human MiaPaCa cells at IC50 concentration after 48 hrs by Western blot analysis; type: functional
# Tubulin (Homo sapiens) [16] = biological target: T1, Tubulin (Homo sapiens) (UniProt P68371+Q9H4B7+P0DPH7+P68366+Q13509+Q71U36+P04350+Q3ZCM7+P07437+P68363+Q9BQE3+Q6PEY2+Q13885+Q9BVA1+Q9BUF5); test: Inhibition of tubulin (unknown origin) polymerization assessed as decrease in Vmax measured by spectrophotometry; type: protein-complex assay
# How it was run: (§2)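 Purified tubulin polymerisation followed as absorbance increase over about 4000 s. Vmax (mOD/min) is taken as the read-out, with final polymer mass also noted. Compound is tested at 2.5, 5, 10 and 25 µM alongside untreated control, paclitaxel 10 µM (enhancer) and nocodazole 10 µM (inhibitor). Curves are the average of three independent experiments.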
# Tubulin (Homo sapiens) [17] = biological target: T1, Tubulin (Homo sapiens); test: Inhibition of tubulin (unknown origin) polymerization assessed as decrease in Vmax measured at 25 uM by spectrophotometry; type: protein-complex assay; how it was run: as §2
# Tubulin (Homo sapiens) [18] = biological target: T1, Tubulin (Homo sapiens); test: Inhibition of tubulin polymerization in p53+, pRb+ human A549 cells assessed as paclitaxel-mediated polymerization treated simultaneously measured after 30 mins by Western blot analysis; type: cell-based
# Tubulin (Homo sapiens) [19] = biological target: T1, Tubulin (Homo sapiens); test: Inhibition of tubulin polymerization in p53+, pRb+ human A549 cells assessed as paclitaxel-mediated polymerization treated followed by compound treatment measured after 30 mins by Western blot analysis; type: cell-based
# A549 [20] = test: Induction of apoptosis in p53+, pRb+ human A549 cells assessed as fragmented nuclei/distrupted cell membrane at 1 to 10 uM by DAPI staining-based flow cytometry; type: functional; conditions: TDE = time-dependent effect
# [21] = Solubility in simulated intestinal fluid; type: ADME
# [22] = Cmax in BALB/c mouse at 10 mg/kg, po; type: ADME, organism-based; parameters: dose 10 mg/kg, route oral; conditions: in vivo
# How it was run: (§3)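 BALB/c mice given a single dose of 1.0 mg/kg IV or 10 mg/kg orally; plasma concentration followed over time and pharmacokinetic parameters derived from the time-concentration profile.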
# [23] = Clearance in BALB/c mouse at 1 mg/kg, iv; type: ADME, organism-based; parameters: dose 1 mg/kg, route intravenous; conditions: in vivo; how it was run: as §3
# [24] = Oral bioavailability in BALB/c mouse at 10 mg/kg; type: ADME, organism-based; conditions: in vivo; how it was run: as §3
# [25] = Terminal half life in BALB/c mouse at 10 mg/kg, po; type: ADME, organism-based; parameters: dose 10 mg/kg, route oral; conditions: in vivo, read-out: beta t1/2 (converted); how it was run: as §3
# [26] = Antitumor activity against human HCT116 cells xenografted in SCID mouse assessed as inhibition of tumor growth at 100 mg/kg, ip relative to untreated control; type: functional; conditions: HCT-116, ip, route intraperitoneal
# How it was run: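 SCID male mice, 18-25 g, 6-8 weeks old, received 6.6 × 10^6 HCT-116 cells subcutaneously on the dorsal side. Randomized into groups of 7 at 4-6 mm tumors (about 5 days), then dosed intraperitoneally for 9 consecutive days. Tumor size recorded every 2-5 days, weight = L×W²×0.5; %GI = 100 − %T/C. Body weight taken daily relative to start; Student t-test.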
# BNL-CL2 = test: Cell cycle arrest in mouse BNL-CL2 cells assessed as accumulation of cells at G2/M phase at IC70 concentration after 48 hrs by flow cytometry; type: functional, cell-based; how it was run: as §1
# [27] = Cell cycle arrest in human WI38 cells assessed as accumulation of cells at G2/M phase by flow cytometry; type: functional, cell-based; conditions: WI-38
# A549 [28] = test: Induction of p21 level in p53+, pRb+ human A549 cells at IC50 concentration after 24 hrs by Western blot analysis
# LS174T = test: Increase in p27 level in p53+, pRb+ human LS 174T cells at IC50 concentration after 24 hrs by Western blot analysis
# NCI-H358 [29] = test: Induction of apoptosis in p53 null, […] human NCI-H358 cells assessed as fragmented nuclei/distrupted cell membrane after 24 hrs by DAPI staining-based flow cytometry
# Chain of Insulin-like growth factor 1 receptor (Homo sapiens) (P08069 31-736 limits assumed): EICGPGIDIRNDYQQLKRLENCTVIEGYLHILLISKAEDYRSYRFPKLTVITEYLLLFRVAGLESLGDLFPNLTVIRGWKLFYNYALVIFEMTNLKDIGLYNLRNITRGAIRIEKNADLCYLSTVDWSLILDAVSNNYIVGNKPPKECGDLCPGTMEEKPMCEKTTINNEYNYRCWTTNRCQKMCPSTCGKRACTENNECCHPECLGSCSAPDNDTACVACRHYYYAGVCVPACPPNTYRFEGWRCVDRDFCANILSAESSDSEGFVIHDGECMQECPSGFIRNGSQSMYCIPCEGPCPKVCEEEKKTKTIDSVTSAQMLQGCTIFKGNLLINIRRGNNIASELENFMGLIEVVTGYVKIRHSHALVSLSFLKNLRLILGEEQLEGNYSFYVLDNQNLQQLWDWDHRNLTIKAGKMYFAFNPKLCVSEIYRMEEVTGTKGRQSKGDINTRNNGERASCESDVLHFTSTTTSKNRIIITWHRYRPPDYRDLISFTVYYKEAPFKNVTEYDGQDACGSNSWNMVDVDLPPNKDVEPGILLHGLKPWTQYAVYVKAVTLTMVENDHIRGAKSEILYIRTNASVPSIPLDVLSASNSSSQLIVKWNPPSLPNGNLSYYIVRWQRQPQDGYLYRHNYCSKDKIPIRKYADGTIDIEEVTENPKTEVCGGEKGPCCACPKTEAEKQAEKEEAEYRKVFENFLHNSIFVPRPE
# Chain of Insulin-like growth factor 1 receptor (Homo sapiens) (P08069 741-1367 limits assumed): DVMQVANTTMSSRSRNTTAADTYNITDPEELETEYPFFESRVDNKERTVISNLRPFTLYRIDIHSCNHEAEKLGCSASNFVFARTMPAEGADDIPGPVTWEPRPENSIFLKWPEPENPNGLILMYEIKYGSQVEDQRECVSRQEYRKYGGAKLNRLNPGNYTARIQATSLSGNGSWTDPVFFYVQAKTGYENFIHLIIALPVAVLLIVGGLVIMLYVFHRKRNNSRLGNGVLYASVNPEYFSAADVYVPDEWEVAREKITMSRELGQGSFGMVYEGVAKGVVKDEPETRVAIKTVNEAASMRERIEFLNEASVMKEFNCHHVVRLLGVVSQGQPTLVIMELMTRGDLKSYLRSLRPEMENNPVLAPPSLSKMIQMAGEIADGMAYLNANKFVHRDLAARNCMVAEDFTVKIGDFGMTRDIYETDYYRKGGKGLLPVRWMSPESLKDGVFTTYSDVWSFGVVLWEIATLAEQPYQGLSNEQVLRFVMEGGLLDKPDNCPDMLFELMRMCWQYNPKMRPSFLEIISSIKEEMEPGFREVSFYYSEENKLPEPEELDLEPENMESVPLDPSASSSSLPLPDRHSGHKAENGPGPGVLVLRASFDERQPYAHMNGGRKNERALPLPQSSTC
# Chain of Glycogen synthase kinase-3 beta (Homo sapiens) (P49841 whole entry, looked up): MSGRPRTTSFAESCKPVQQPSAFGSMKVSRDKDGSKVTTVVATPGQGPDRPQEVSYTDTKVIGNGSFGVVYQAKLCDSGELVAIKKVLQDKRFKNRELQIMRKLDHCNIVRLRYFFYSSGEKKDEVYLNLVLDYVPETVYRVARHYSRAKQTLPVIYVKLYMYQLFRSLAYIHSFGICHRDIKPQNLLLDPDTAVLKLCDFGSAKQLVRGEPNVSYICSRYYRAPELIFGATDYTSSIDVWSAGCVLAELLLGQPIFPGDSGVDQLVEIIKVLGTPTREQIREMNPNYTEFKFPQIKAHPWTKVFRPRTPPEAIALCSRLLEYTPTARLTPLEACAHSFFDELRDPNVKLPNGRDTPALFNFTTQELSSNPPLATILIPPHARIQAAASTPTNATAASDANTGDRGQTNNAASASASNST
# Chain of Epidermal growth factor receptor (Homo sapiens) (P00533 whole entry): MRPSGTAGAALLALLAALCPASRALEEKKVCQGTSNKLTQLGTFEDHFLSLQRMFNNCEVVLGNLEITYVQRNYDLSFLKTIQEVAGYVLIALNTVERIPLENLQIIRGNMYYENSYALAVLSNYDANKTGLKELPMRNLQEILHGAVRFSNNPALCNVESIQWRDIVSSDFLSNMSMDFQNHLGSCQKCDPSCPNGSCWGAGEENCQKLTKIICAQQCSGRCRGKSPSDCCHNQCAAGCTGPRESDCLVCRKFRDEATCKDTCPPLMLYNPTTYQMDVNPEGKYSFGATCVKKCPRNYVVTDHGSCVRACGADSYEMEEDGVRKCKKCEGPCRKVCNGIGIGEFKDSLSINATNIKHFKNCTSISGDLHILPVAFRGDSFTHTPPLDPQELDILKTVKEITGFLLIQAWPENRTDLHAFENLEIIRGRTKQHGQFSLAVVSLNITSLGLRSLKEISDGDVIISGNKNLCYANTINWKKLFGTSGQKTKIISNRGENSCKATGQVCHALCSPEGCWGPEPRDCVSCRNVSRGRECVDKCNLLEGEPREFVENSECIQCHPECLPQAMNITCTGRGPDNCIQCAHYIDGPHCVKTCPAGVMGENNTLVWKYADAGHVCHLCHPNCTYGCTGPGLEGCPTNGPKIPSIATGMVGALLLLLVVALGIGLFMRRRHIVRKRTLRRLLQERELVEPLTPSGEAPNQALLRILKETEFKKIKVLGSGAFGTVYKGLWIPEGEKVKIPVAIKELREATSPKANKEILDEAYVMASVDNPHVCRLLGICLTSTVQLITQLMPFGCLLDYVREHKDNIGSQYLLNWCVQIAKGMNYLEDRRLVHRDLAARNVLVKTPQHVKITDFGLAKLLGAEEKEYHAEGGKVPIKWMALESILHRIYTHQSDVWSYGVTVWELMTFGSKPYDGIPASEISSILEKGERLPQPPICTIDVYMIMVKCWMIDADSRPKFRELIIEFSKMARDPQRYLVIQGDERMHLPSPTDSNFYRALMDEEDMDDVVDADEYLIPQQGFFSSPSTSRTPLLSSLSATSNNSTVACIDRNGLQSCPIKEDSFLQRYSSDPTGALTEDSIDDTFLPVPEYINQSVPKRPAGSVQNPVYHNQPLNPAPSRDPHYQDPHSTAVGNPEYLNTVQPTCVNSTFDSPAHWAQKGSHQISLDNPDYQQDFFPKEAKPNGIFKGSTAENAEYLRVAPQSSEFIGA
smiles,measurement,setting,value
CN(CCc1c[nH]c2ccccc12)C(=O)c1ccc(-c2ccccc2)cc1,inhibition,[1],inactive
same,inhibition,[2],inactive
same,inhibition,[3],inactive
same,Ratio IC50,Homo sapiens,84
same,IC50,[4],2 µM
same,Activity,A549 [5],3%
same,Activity,A549 [6],4%
same,Activity,NCI-H1299 [7],22%
same,Activity,NCI-H1299 [8],10%
same,Activity,NCI-H1299 [9],71%
same,Activity,NCI-H358 [10],10%
same,Activity,[11],9%
same,Activity,[12],14%
same,Activity,[13],31%
same,Activity,MiaPaCa [14],Active
same,Activity,MiaPaCa [15],inactive
same,inhibition,Tubulin (Homo sapiens) [16],Dose-dependent effect
same,Activity (milli optical density/minute),Tubulin (Homo sapiens) [17],0.4
same,inhibition,Tubulin (Homo sapiens) [18],Dose-dependent effect
same,inhibition,Tubulin (Homo sapiens) [19],Dose-dependent effect
same,Activity,A549 [20],tde
same,solubility,[21],5 µg/mL
same,Cmax,[22],0.19 µg/mL
same,clearance,[23],5.3 L/h/kg
same,bioavailability,[24],9.6%
same,half-life,[25],1.16 h
same,inhibition in vivo at 100 mg/kg,[26],80%
same,Activity,BNL-CL2,Active
same,Activity,[27],Active
same,Activity,A549 [28],Active
same,Activity,LS174T,Active
same,Activity,NCI-H358 [29],Dose-dependent effect

# From ChEMBL document CHEMBL3351368, “Biphenyl-4-carboxylic acid [2-(1H-indol-3-yl)-ethyl]-methylamide (CA224), a nonplanar analogue of fascaplysin, inhibits Cdk4 and tubulin polymerization: evaluation of in vitro and in vivo anticancer activity” (J Med Chem, 2014)
